Test results reported in ChEMBL document CHEMBL3351944 (J Nat Prod, 2014).

Assays:
[1] = tested on: MCF7; assay: Antiproliferative activity against human MCF7 cells assessed as growth inhibition after 72 hrs by MTS/PMS assay; type: functional, cell-based; details: MCF7, 72 h
Summary of the method: (§1)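 MCF7 cells seeded at 2000/well and left to attach overnight. Six-point curves in duplicate over 100 nM–100 μM for test compounds and 1 nM–1 μM for geldanamycin, 1% DMSO final, 72 h at 37 °C. Growth read by MTS/PMS and normalized to 1% DMSO controls. At least two independent experiments; nonlinear regression gave IC50 and % inhibition.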

[2] = tested on: MCF7; assay: Antiproliferative activity against human MCF7 cells assessed as growth inhibition after 72 hrs by MTS/PMS assay relative to DNSO-treated control; type: functional; summary of the method: as §1
[3] = tested on: MDCK; assay: Apparent permeability from basolateral side to apical in MDCK cells expressing MDR1 at 10 uM after 60 mins by LC/MS analysis; type: ADME, cell-based, Canis lupus familiaris; details: dog, 1 h
[4] = tested on: MDCK; assay: Apparent permeability from basolateral side to apical in verapamil pretreated MDCK cells expressing MDR1 at 10 uM after 60 mins by LC/MS analysis; type: ADME, cell-based, Canis lupus familiaris; details: dog, 1 h
[5] = target: T1, Kappa-type opioid receptor (Homo sapiens, UniProt P41145); assay: Agonist activity at human kappa opioid receptor expressed CHO cells co-expressing Galphaq16 assessed as calcium mobilization by fluorescence assay; type: functional, cell-based
T1 sequence (P41145 whole entry): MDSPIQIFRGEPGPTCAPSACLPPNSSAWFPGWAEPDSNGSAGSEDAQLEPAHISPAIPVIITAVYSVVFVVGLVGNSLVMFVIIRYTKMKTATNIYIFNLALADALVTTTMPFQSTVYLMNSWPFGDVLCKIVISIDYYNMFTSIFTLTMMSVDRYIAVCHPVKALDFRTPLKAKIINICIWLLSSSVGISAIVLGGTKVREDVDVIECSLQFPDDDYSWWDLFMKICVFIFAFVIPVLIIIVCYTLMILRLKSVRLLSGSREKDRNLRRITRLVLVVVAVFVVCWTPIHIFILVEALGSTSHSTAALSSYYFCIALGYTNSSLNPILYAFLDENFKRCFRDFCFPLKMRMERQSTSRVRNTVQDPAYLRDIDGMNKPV
Summary of the method: (§2)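 CHO cells stably expressing KOP and Gαq16, grown overnight at 37 °C. Loaded with Calcium 5 dye in HBSS with 20 mM HEPES, 0.25% BSA, 1% DMSO, […], 1 h at 37 °C. Compounds added as 10× dilutions, top 10 μM. Fluorescence change over baseline recorded for 60 s. 10-point curves in duplicate, n = 2. Nonlinear regression gave EC50 and Emax.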

[6] = target: T1, Kappa-type opioid receptor; assay: Agonist activity at human kappa opioid receptor expressed CHO cells co-expressing Galphaq16 assessed as calcium mobilization by fluorescence assay relative to (-)-U69593; type: functional, cell-based; summary of the method: as §2

| SMILES | IC50 [1] [nM] | inhibition (INH) [2] [%] | permeability [3] [%] | permeability [4] [%] | EC50 [5] [nM] | Emax [6] [%] |
| --- | --- | --- | --- | --- | --- | --- |
| O=C1C=CC(=O)C=C1 [BENZOQUINONE] | 2570 | 85 | – | – | – | – |
| COc1cc2nc(N3CCN(C(=O)c4ccco4)CC3)nc(N)c2cc1OC [PRAZOSIN] | – | – | 6.7 | 35.5 | – | – |
| COC(=O)[C@@H]1C[C@H](OC(C)=O)C(=O)[C@H]2[C@@]1(C)CC[C@H]1C(=O)O[C@H](CC3=CC(=O)C(OC)=C(OC)C3=O)C[C@]21C | 2700 | 86 | 5 | 47.2 | > 10000 | – |
| COC1=C2C[C@@H](C)C[C@H](OC)[C@H](O)[C@@H](C)/C=C(\C)[C@H](OC(N)=O)[C@@H](OC)/C=C\C=C(/C)C(=O)NC(=CC1=O)C2=O [GELDANAMYCIN] | 40 | 81 | – | – | – | – |
| COC(=O)[C@@H]1C[C@H](OC(C)=O)C(=O)[C@H]2[C@@]1(C)CC[C@H]1C(=O)O[C@H](c3ccoc3)C[C@]21C [SALVINORIN A] | > 100000 | – | 21.2 | 54.2 | – | – |
| Cn1c(=O)c2c(ncn2C)n(C)c1=O [CAFFEINE] | – | – | 85.9 | 73 | – | – |
| COC(=O)[C@@H]1C[C@H](OC(C)=O)C(=O)[C@H]2[C@@]1(C)CC[C@H]1C(=O)O[C@H](CC3=CC(=O)C(OC)=CC3=O)C[C@]21C | 5840 | 83 | 9.7 | 38.4 | > 10000 | – |
| COC(=O)[C@@H]1C[C@H](OC(C)=O)C(=O)[C@H]2[C@@]1(C)CC[C@H]1C(=O)O[C@H](CC3=CC(=O)C=CC3=O)C[C@]21C | 6540 | 77 | – | – | 2500 | 27 |
